Series [1] deals with T1, Free fatty acid receptor 1 (Homo sapiens, UniProt O14842). Description: Antagonist activity against human FFA1 expressed in human Flp-In T-REx293 cells assessed as as reduction in TUG424-induced response by Fura2-AM dye based calcium mobilization assay. The series is classed as functional, cell-based. The gist of the method: (§1)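 Flp-In T-REx 293 cells with inducible human FFA1, seeded at 50000 cells/well and induced with 100 ng/ml doxycycline after 3-4 h adherence. Next day loaded with Fura2-AM for 45 min, washed, then preincubated 15 min in HBSS with test ligand before 300 nM agonist challenge. Fura2 340:380 ratio change read at 510 nm emission. Inhibition expressed as % reduction of the agonist response.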
T1 sequence (O14842 whole entry): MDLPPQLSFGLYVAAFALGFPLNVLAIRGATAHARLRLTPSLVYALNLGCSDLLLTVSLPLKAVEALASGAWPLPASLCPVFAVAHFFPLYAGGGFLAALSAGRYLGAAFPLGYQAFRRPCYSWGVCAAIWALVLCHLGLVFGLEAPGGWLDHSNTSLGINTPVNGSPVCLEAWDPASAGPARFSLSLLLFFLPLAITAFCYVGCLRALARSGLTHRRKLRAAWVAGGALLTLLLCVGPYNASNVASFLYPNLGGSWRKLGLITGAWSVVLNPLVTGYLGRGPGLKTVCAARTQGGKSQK
Background: A change in cytosolic calcium serves as a functional read-out for many receptors and channels.

The target in series [2] is T1, Free fatty acid receptor 1. Nature of the series: Antagonist activity against human FFA1 expressed in human Flp-In T-REx293 cells assessed as as reduction in 300 nM TUG424-induced response by Fura2-AM dye based calcium mobilization assay relative to untreated control. The class given is functional, cell-based. The gist of the method: as §1
Series [3] deals with T2, Free fatty acid receptor 4 (Homo sapiens, UniProt Q5NUL3).
T2 sequence (Q5NUL3 whole entry): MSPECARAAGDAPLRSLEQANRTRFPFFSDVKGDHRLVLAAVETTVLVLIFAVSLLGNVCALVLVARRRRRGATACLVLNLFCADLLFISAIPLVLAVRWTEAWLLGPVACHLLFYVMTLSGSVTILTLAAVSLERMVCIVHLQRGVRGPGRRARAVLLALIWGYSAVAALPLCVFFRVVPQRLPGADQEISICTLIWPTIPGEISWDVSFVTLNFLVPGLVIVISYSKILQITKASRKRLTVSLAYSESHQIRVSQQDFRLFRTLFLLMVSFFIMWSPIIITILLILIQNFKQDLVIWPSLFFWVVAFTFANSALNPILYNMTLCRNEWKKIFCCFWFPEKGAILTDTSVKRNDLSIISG
Description: Agonist activity at C-terminal YFP-tagged human FFA4 expressed in HEK293 cells in presence of coelentrazine h by BRET based beta-arrestin-2 interaction assay. The series is classed as cell-based. The gist of the method:
(§2)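 HEK293 cells co-transfected with C-terminal eYFP-fused human FFA4 and β-arrestin-2–Renilla luciferase; plated 24 h post-transfection, used 24 h later. After an HBSS wash, coelenterazine h (2.5 µM) for 15 min, with ligands present for the final 5 min, 37 °C. BRET taken as the 535/475 nm emission ratio. Efficacy relative to 100 µM reference agonist. Three-parameter sigmoidal fits; mean ± S.E. of 2-4 independent experiments.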

Series [4] concerns the target T3, Free fatty acid receptor 4 (Homo sapiens) (UniProt Q5NUL3).
T3 sequence (whole entry): T2 sequence (Q5NUL3 whole entry)
Nature of the series: Agonist activity at C-terminal YFP-tagged human FFA4 expressed in HEK293 cells in presence of coelentrazine h by BRET based beta-arrestin-2 interaction assay relative to 100 uM […]. The series is classed as cell-based. The gist of the method: as §2
(BRET reads energy transfer from a luciferase to a nearby fluorophore.)

Series [5] has as its target T2, Free fatty acid receptor 4. Nature of the series: Agonist activity at human FFA4 expressed in human Flp-In T-REx293 cells by Fura2-AM dye based calcium mobilization assay. The series is classed as functional, cell-based. The gist of the method: (§3)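 Flp-In T-REx 293 cells with doxycycline-inducible human FFA4 seeded at 50000 cells/well and induced overnight with 100 ng/ml doxycycline. Loaded with Fura2-AM for 45 min, washed three times in HBSS, equilibrated 15 min, then ligand added. Emission at 510 nm with 340/380 nm excitation; response is the change in 340:380 ratio. Efficacy relative to 100 µM reference agonist; 2-4 independent experiments, sigmoidal fits.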

Series [6] concerns the target T3, Free fatty acid receptor 4 (Homo sapiens). Nature of the series: Agonist activity at human FFA4 expressed in human Flp-In T-REx293 cells by Fura2-AM dye based calcium mobilization assay relative to 100 uM […]. The class given is functional, cell-based. A digest of the protocol:
as §3

Series [7] has as its target T1, Free fatty acid receptor 1. Description: Antagonist activity against human FFA1 expressed in human Flp-In T-REx293 cells assessed as as reduction in TUG770-induced response by Fura2-AM dye based calcium mobilization assay. The class given is functional, cell-based. The gist of the method:
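Antagonism measured in FFA1 Ca2+ mobilization with 20 nM TUG-770 as the stimulating agonist. Test ligand preincubated 15 min in HBSS before agonist addition. Read-out is the change in Fura2 340:380 ratio at 510 nm emission.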

Series [8] is described as follows: Solubility in PBS buffer. The series is classed as physicochemical.
Series [9] can be described thus: Solubility in FaSSIF solution. The series is classed as physicochemical.
Series [10] deals with T4, Free fatty acid receptor 4 (Mus musculus, UniProt Q7TMA4).
T4 sequence (Q7TMA4 whole entry): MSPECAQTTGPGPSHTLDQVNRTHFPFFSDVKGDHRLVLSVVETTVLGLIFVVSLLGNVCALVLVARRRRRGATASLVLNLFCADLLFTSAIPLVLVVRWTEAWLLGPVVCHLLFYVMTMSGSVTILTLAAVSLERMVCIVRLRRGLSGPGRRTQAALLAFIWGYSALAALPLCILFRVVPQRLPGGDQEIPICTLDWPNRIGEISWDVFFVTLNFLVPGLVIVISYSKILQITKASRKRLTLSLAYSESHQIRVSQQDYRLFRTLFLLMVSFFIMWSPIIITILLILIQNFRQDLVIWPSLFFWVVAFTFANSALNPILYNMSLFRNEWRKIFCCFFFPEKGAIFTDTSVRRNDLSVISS
Description: Agonist activity mouse FFA4 by Gq-dependent calcium mobilization assay. The series is classed as functional.

The nature of series [11]: Lipophilicity, log D of the compound at pH 7.4. The class given is physicochemical. The note with it: buffer.
In series [12] the test system is Mus musculus. Nature of the series: Reduction in plasma glucose level in mouse at 10 mg/kg, po dosed 15 mins before oral glucose challenge by OGTT method. The class given is functional, organism-based. The gist of the method:
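Mice fasted 5 h and given compound orally at 10 mg/kg, 15 min before an oral glucose load of 3 g/kg. Tail-tip blood sampled under local anesthetic 30 min before and immediately before the load, and at 30, 60, 90, 120 and 180 min after it. Glucose measured in duplicate by glucose oxidase colorimetric assay; n=6 mice per group.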

Values after ≈ are worked out from the molar mass of the structure shown. Active and inactive are the calls of the source. No cut-off for these calls is given here.

As usually defined, the IC50 is the point on the concentration scale where inhibition reaches its midpoint. Take `CN(c1ccc(Oc2ccccc2)cc1)S(=O)(=O)c1ccc(F)cc1`: in series [1], the 50% inhibitory concentration (IC50) was 10700 nM. Moreover, the Imax in series [2] was 57%.
As usually defined, the Emax is the maximal effect, on the per cent scale that the assay sets. On to `Cc1cccc(Oc2cc(F)cc(N3Cc4ccccc4S3(=O)=O)c2)c1`, for which the figures for the EC50 in series [3] (read-out: pEC50 (converted)) and in series [5] were 2630 nM and 4470 nM, respectively. In addition, the maximal response (Emax) in series [4] was determined as 87%; in series [6] it was 14%. For the same compound, the IC50 in series [1] was 25100 nM. The Imax in series [2] was 51%.
Regarding `COc1ccc(S(=O)(=O)Nc2c(C)cc(C)cc2C)cc1`, the EC50 in series [3] (read-out: pEC50 (converted)) is 490 nM. In [4], the Emax stood at 82%.
In the case of `N#Cc1ccc(Oc2cc(F)cc(N3Cc4ccccc4S3(=O)=O)c2)cc1`, the EC50 in [3] (read-out: pEC50 (converted)) was 1660 nM; in series [5], 2340 nM. For the same compound, the figures for the Emax in [4] and in series [6] were 87% and 29%, respectively. Besides, in series [1], the concentration for half-maximal inhibition (IC50) was 617 nM. Also, in series [2], the Imax was determined as 43%.
As to `O=C1c2ccccc2C(=O)N1c1cc(F)cc(Oc2cccnc2)c1`, the EC50 in series [3] (read-out: pEC50 (converted)) is 5010 nM. Besides, the Emax in series [4] was 45%.
What is called solubility is the concentration that dissolves in the medium under given conditions. Low values mean a poorly soluble substance, high ones a readily soluble substance. Take `O=S1(=O)c2ccccc2CN1c1cc(Cl)cc(Oc2ccccn2)c1`: the EC50 in series [3] (read-out: EC50) was 40 nM; in series [3] (read-out: pEC50 (converted)), 138 nM; in series [5], 38.9 nM; in series [10], 72.4 nM. The Emax turned out to be 113% in [4] and 78% in series [6]. Moreover, the IC50 in [7] was over 100000 nM. Moreover, the solubility in series [8] is 0.1 µM (≈ 0.0373 µg/mL); in [9], 0.9 µM (≈ 0.336 µg/mL).
On to `Cc1ccc(Oc2cc(F)cc(N3Cc4ccccc4S3(=O)=O)c2)cc1`, for which the values for the EC50 in series [3] (read-out: pEC50 (converted)) and in series [5] were 437 nM and 1100 nM, respectively. Moreover, the maximal response (Emax) is 91% in [4] and 38% in series [6]. Further, the IC50 in series [1] was 2880 nM. For the same compound, the Imax in series [2] worked out at 52%.
Consider `O=S(=O)(Nc1cc(F)cc(Oc2cccnc2)c1)c1ccc(F)cc1`, for which, in [3] (read-out: pEC50 (converted)), the EC50 was 16600 nM. For the same compound, the Emax in [4] is 39%.
For the compound `N#CCc1cccc(Oc2cc(F)cc(N3Cc4ccccc4S3(=O)=O)c2)c1`, the EC50 in series [3] (read-out: pEC50 (converted)) was 5250 nM. The Emax in series [4] stood at 57%. Further, the half-inhibitory concentration (IC50) in [1] was 20000 nM. Further, the Imax in [2] came to 44%.
Broadly, the logD is the decadic logarithm of the distribution of all forms, ionised or not, between an organic phase and buffer at a given pH. A higher logD goes with higher lipophilicity. `O=S1(=O)c2ccccc2CN1c1cc(F)cc(Oc2cccnc2)c1`: the EC50 in series [3] (read-out: pEC50 (converted)) is 437 nM; in series [5] it was 302 nM; in series [10], 83.2 nM. In addition, the maximal response (Emax) in [4] was 107%; in series [6] it was 115%. Also, the concentration for half-maximal inhibition (IC50) in series [1] is over 100000 nM. In addition, the log distribution coefficient (logD) in series [11] was 3.12. In series [8], this compound had a solubility of 11 µM (≈ 3.92 µg/mL). Also, the result in series [12] was Active.
For the compound `O=S1(=O)c2ccccc2CN1c1cccc(Oc2ccccn2)c1`, the EC50 is 1550 nM in series [3] (read-out: pEC50 (converted)) and 1020 nM in [5]. The maximal response (Emax) was found to be 102% in [4] and 93% in series [6]. Further, the 50% inhibitory concentration (IC50) in [1] was over 100000 nM.
For `O=S1(=O)c2ccccc2CN1c1cc(F)cc(Oc2ccncc2)c1`, the figures for the EC50 in series [3] (read-out: pEC50 (converted)) and in series [5] were 1260 nM and 1700 nM, respectively. The Emax in series [4] stood at 97%; in [6], 120%. The IC50 in series [1] was over 100000 nM.
`O=S1(=O)c2ccccc2CN1c1cc(F)cc(Oc2ccccc2)c1`: the values for the EC50 in [3], in [3] (read-out: pEC50 (converted)) and in series [5] were under 10000 nM, 234 nM and 380 nM, respectively. Besides, the maximal response (Emax) in [4] was 101%; in series [6], 78%. Besides, in series [1], the half-inhibitory concentration (IC50) is 3890 nM. Besides, the Imax in [2] was found to be 47%.
Turning to `Cc1ccccc1Oc1cc(F)cc(N2Cc3ccccc3S2(=O)=O)c1`, the EC50 in series [3] (read-out: pEC50 (converted)) was 2690 nM. The Emax in series [4] is 42%. Moreover, in series [1], the IC50 was 44700 nM. Further, the Imax in [2] was 71%.
On to `N#Cc1ccccc1Oc1cc(F)cc(N2Cc3ccccc3S2(=O)=O)c1`, for which the EC50 in [3] (read-out: pEC50 (converted)) was 16200 nM. For the same compound, the Emax in [4] was found to be 76%. For the same compound, in series [1], the IC50 was over 100000 nM.
In the case of `CCCCc1ccc(NS(=O)(=O)c2ccc(F)cc2)cc1`, the EC50 in series [3] (read-out: pEC50 (converted)) is 5370 nM. In series [4], the Emax was determined as 76%. For the same compound, the IC50 in series [1] is 8130 nM. In series [2], the Imax is 68%.
On to `O=S1(=O)c2ccccc2CN1c1cccc(Oc2ccccc2)c1`, for which the values for the EC50 in series [3] (read-out: pEC50 (converted)) and in series [5] were 245 nM and 209 nM, respectively. Moreover, the results for the Emax in [4] and in series [6] were 95% and 105%, respectively. Also, the concentration for half-maximal inhibition (IC50) in [1] was 174 nM. Moreover, the Imax in [2] came to 39%.
On to `O=S(=O)(Nc1ccc(Oc2ccccc2)cc1)c1ccc(F)cc1`, for which, in series [3] (read-out: pEC50 (converted)), the EC50 is 3550 nM. For the same compound, in [4], the Emax worked out at 52%. The half-inhibitory concentration (IC50) in [1] was 12900 nM. Moreover, in [2], the Imax was 95%.
Turning to `O=S1(=O)c2ccccc2CN1c1cc(F)cc(OCc2ccccc2)c1`, in series [3] (read-out: pEC50 (converted)), the EC50 was over 100000 nM. The IC50 in series [1] was 2450 nM. The Imax in series [2] worked out at 36%.
As to `Cc1ccc(S(=O)(=O)Nc2ccc(Oc3ccccc3)cc2)cc1`, in series [1], the IC50 was 10000 nM. Moreover, the Imax in [2] was found to be 100%.
Consider `N#Cc1cccc(Oc2cc(F)cc(N3Cc4ccccc4S3(=O)=O)c2)c1`, for which the EC50 in series [3] (read-out: pEC50 (converted)) is 5750 nM. Besides, the Emax in series [4] was found to be 83%. Moreover, the IC50 in series [1] was 3390 nM. The Imax in series [2] came to 52%.

Values taken from ChEMBL document CHEMBL3860043, “Non-Acidic Free Fatty Acid Receptor 4 Agonists with Antidiabetic Activity” (J Med Chem, 2016).
